Columns and labels:
[1] = molecular target: Tyrosine-protein kinase Lck (Homo sapiens) (UniProt P06239); test: Equilibrium constant for competitive binding to p56 lck SH2 domain by SPR after 5th run
How it was run: (§1)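 Injected at 5 μL/min over streptavidin chip bearing biotinylated EPQpYEEIPIA (500 nM loading); 10 mM HCl regeneration. Plateau RU vs peptide fitted by nonlinear regression (eq 15) for KS, KC fixed from direct binding.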

[2] = molecular target: Tyrosine-protein kinase Lck (Homo sapiens) (UniProt P06239); test: Equilibrium constant for competitive binding to p56 lck SH2 domain by SPR after 3rd run; how it was run: as §1
[3] = molecular target: Tyrosine-protein kinase Lck (Homo sapiens) (UniProt P06239); test: Equilibrium constant for competitive binding to p56 lck SH2 domain by SPR after 4th run; how it was run: as §1
[4] = molecular target: Tyrosine-protein kinase Lck (Homo sapiens) (UniProt P06239); test: Equilibrium constant for competitive binding to p56 lck SH2 domain by SPR after 1st run; how it was run: as §1
[5] = molecular target: Tyrosine-protein kinase Lck (Homo sapiens) (UniProt P06239); test: Equilibrium constant for competitive binding to p56 lck SH2 domain by SPR after 2nd run; how it was run: as §1

Tyrosine-protein kinase Lck (Homo sapiens), sequence (P06239 2-509 limits assumed): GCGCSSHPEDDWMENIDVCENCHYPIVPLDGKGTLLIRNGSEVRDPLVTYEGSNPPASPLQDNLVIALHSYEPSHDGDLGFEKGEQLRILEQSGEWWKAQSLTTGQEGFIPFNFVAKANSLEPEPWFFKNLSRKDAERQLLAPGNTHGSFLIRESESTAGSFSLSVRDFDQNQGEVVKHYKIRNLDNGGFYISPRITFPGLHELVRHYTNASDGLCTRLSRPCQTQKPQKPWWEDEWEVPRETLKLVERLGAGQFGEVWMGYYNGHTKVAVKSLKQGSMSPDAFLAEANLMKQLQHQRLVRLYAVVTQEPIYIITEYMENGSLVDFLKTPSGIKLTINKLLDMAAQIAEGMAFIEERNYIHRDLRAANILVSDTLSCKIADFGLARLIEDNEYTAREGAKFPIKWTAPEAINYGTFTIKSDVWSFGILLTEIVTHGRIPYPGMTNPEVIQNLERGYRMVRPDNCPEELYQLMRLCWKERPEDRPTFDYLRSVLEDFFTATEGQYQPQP

Ks [1] [µM] | Ks [2] [nM] | Ks [3] [nM] | Ks [4] [nM] | Ks [5] [nM] | SMILES
2.16 | 908 | 938 | 833 | 916 | NC(=O)CC[C@H](NC(=O)CNC(=O)[C@@H](N)CCC(=O)O)C(=O)N[C@@H](Cc1ccc(OP(=O)(O)O)cc1)C(=O)N[C@@H](CCC(=O)O)C(=O)N[C@@H](CCC(=O)O)C(=O)NCC(=O)N1CCC[C@@H]1C(=O)O
2.85 | 1220 | 1250 | 1320 | 982 | CC[C@H](C)[C@H](NC(=O)[C@H](CCC(=O)O)NC(=O)CNC(=O)[C@H](Cc1ccc(OP(=O)(O)O)cc1)NC(=O)CNC(=O)[C@H](CCC(N)=O)NC(=O)[C@@H](N)CCC(=O)O)C(=O)N1CCC[C@@H]1C(=O)O
– | 26.9 | 27.8 | 14.4 | 22.8 | CC[C@H](C)[C@H](NC(=O)[C@H](CCC(=O)O)NC(=O)[C@H](CCC(=O)O)NC(=O)[C@H](Cc1ccc(OP(=O)(O)O)cc1)NC(=O)[C@H](CCC(N)=O)NC(=O)CNC(=O)[C@@H](N)CCC(=O)O)C(=O)N1CCC[C@@H]1C(=O)O
0.536 | 242 | 261 | 171 | 167 | CC[C@H](C)[C@H](NC(=O)CNC(=O)[C@H](CCC(=O)O)NC(=O)[C@H](Cc1ccc(OP(=O)(O)O)cc1)NC(=O)[C@H](CCC(N)=O)NC(=O)CNC(=O)[C@@H](N)CCC(=O)O)C(=O)N1CCC[C@@H]1C(=O)O
